Assay results reported in ChEMBL document CHEMBL1811876 (J Med Chem, 2011).
Calls of active or inactive are those of the source. No cut-off for these calls is given here.

Assays:
[1] = tested on: A549; assay: Anticancer activity against human A549 cells after 72 hrs by sulforhodamine B assay; format: functional; conditions: A549, 72 h
[2] = tested on: DU-145; assay: Anticancer activity against human DU145 cells after 72 hrs by sulforhodamine B assay; format: functional; conditions: DU-145, 72 h
[3] = tested on: KB; assay: Anticancer activity against human KB cells after 72 hrs by sulforhodamine B assay; format: functional
[4] = tested on: HCT-8; assay: Anticancer activity against human HCT8 cells after 72 hrs by sulforhodamine B assay; format: functional; conditions: HCT-8, 72 h
[5] = Anticancer activity against human KBVIN cells after 72 hrs by sulforhodamine B assay; format: functional
[6] = (§1) Upregulation of Cdt1 expression in human CL1-5 cells at 0.01 ug/mL by RT-PCR analysis after 24 to 48 hrs by Western blot; format: functional, cell-based
Outline: (§2)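 CL1-5 cells were exposed to the test agent for 24 and 48 h. Cdt1 and CDC6 protein levels were then assessed by Western blot.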

[7] = as §1; format: functional, cell-based; outline: as §2; remark: listed apart in the source
[8] = Upregulation of Cdt1 expression in human CL1-5 cells at 0.01 ug/mL by RT-PCR analysis after 24 to 48 hrs; format: functional, cell-based
[9] = Upregulation of CDC6 expression in human CL1-5 cells at 0.01 ug/mL by RT-PCR analysis after 24 to 48 hrs; format: functional, cell-based
[10] = Upregulation of CDT1 expression in human CL1-5 cells by cDNA microarray; format: functional, cell-based
[11] = Upregulation of CDC6 expression in human CL1-5 cells by cDNA microarray; format: functional, cell-based; conditions: TDE = time-dependent effect

Compound | GI50 [1] [µM] | GI50 [2] [µM] | GI50 [3] [µM] | GI50 [4] [µM] | GI50 [5] [µM] | Activity [6] | Activity [7] | Activity [8] | Activity [9] | Activity [10] | Activity [11]
COc1ccc2c3c(c4cc(OC)c(OC)cc4c2c1)C[C@H]1CN(C(=O)c2ccccc2)CCN1C3 | 15 | 15.7 | > 20 | 18.1 |  |  |  |  |  |  | 
COc1ccc2c3c(c4cc(OC)c(OC)cc4c2c1)C[C@H]1CN(CCO)CCN1C3 | 14.1 | 12.6 | 8.62 | 7.41 |  |  |  |  |  |  | 
COc1ccc2c3c(c4cc(OC)c(OC)cc4c2c1)C[C@@H]1CCOCN1C3 | 1.37 | 1.29 | 1.1 | 1.26 |  |  |  |  |  |  | 
COC(=O)CN1CCN2Cc3c(c4cc(OC)c(OC)cc4c4cc(OC)ccc34)C[C@H]2C1 | 14.7 | > 20 | 14.7 | 14 |  |  |  |  |  |  | 
COc1ccc2c3c(c4cc(OC)c(OC)cc4c2c1)C[C@H]1CCN(N(C)C)CN1C3 | 1.78 | 2.97 | 3.08 | 2.37 |  |  |  |  |  |  | 
COc1ccc2c3c(c4cc(OC)c(OC)cc4c2c1)C[C@@H]1CN(Cc2ccccc2)CN1C3 | 2.68 | 4.62 | 3.41 |  | 1.87 |  |  |  |  |  | 
CCN1CCN2Cc3c(c4cc(OC)c(OC)cc4c4cc(OC)ccc34)C[C@H]2C1 | 7.13 | 10.5 | 8.24 | 9.45 |  |  |  |  |  |  | 
COc1ccc2c3c(c4cc(OC)c(OC)cc4c2c1)C[C@H]1CN(P(=O)(OC)OC)CCN1C3 | 12.2 | 14.7 | 8.09 |  | 10.4 |  |  |  |  |  | 
COc1ccc2c3c(c4cc(OC)c(OC)cc4c2c1)C[C@@H]1CCN(N(C)C)CN1C3 | 5.2 | 3 | 2.84 |  | 5.3 |  |  |  |  |  | 
COc1ccc2c3c(c4cc(OC)c(OC)cc4c2c1)C[C@H]1CN(S(C)(=O)=O)CCN1C3 | 14.5 | 17 | 17.5 | 17.8 |  |  |  |  |  |  | 
COc1ccc2c3c(c4cc(OC)c(OC)cc4c2c1)C[C@H]1CN(Cc2ccccc2)CCN1C3 | > 20 | > 20 | 16.9 |  | 15.2 |  |  |  |  |  | 
COc1ccc2c3c(c4cc(OC)c(OC)cc4c2c1)C[C@H]1CN(Cc2ccccc2)CN1C3 | 5.3 | 4.95 | 5.7 | 3.63 |  |  |  |  |  |  | 
COc1ccc2c3c(c4cc(OC)c(OC)cc4c2c1)C[C@@H]1CN(C)CN1C3 | 0.66 | 1 | 0.79 | 0.66 |  |  |  |  |  |  | 
COc1ccc2c3c(c4cc(OC)c(OC)cc4c2c1)C[C@@H]1CN(C(=O)c2ccccc2)CCN1C3 | 16.4 | 11.9 | 12.1 |  | 7.64 |  |  |  |  |  | 
COc1ccc2c3c(c4cc(OC)c(OC)cc4c2c1)C[C@H]1CN(CCO)CN1C3 | 4.41 | 6.36 | 7.83 | 10.8 |  |  |  |  |  |  | 
COc1ccc2c3c(c4cc(OC)c(OC)cc4c2c1)CC1CCOCCN1C3 (single isomer, unassigned) |  |  | 0.068 |  |  |  |  |  |  |  | 
COc1ccc2c3c(c4cc(OC)c(OC)cc4c2c1)C[C@H]1CCN(CC(C)C)CN1C3 | 1.52 | 2.3 | 5.06 | 1.36 |  |  |  |  |  |  | 
COc1ccc2c3c(c4cc(OC)c(OC)cc4c2c1)C[C@@H]1CCN(CCO)CN1C3 | 2.48 | 1.46 | 2.22 |  | > 20 |  |  |  |  |  | 
COc1ccc2c3c(c4cc(OC)c(OC)cc4c2c1)C[C@H]1CCOCN1C3 | 1.79 | 1.82 | 1.66 | 1.45 |  |  |  |  |  |  | 
COc1ccc2c3c(c4cc(OC)c(OC)cc4c2c1)C[C@H]1CN(C2CC2)CCN1C3 | > 20 | 17.9 | > 20 | 13 |  |  |  |  |  |  | 
COc1ccc2c3c(c4cc(OC)c(OC)cc4c2c1)C[C@@H]1CCN(CC(C)C)CN1C3 | 5.11 | 1.66 | 1.45 |  | 7.32 |  |  |  |  |  | 
COc1ccc2c3c(c4cc(OC)c(OC)cc4c2c1)C[C@@H]1CN(C(=O)N(C)C)CCN1C3 | 14.1 | 13.1 | 12.3 |  | 11.4 |  |  |  |  |  | 
COc1ccc2c3c(c4cc(OC)c(OC)cc4c2c1)C[C@H]1CN(C)CCN1C3 | 9.73 | 7.13 | 5.3 | 6.45 |  |  |  |  |  |  | 

Compound | GI50 [1] [µM] | GI50 [2] [µM] | GI50 [3] [µM] | GI50 [4] [µM] | GI50 [5] [µM] | Activity [6] | Activity [7] | Activity [8] | Activity [9] | Activity [10] | Activity [11]
COc1ccc2c3c(c4cc(OC)c(OC)cc4c2c1)C[C@@H]1CN(CC(C)C)CCN1C3 | 12.9 | 12.2 | 11.2 |  | 9.96 |  |  |  |  |  | 
COc1ccc2c3c(c4cc(OC)c(OC)cc4c2c1)C[C@@H]1CCN(CC2CC2)CN1C3 | 1.12 | 1.2 | 2.1 |  | 5.68 |  |  |  |  |  | 
COc1ccc2c3c(c4cc(OC)c(OC)cc4c2c1)C[C@H]1CN(C(C)=O)CCN1C3 | 11.7 | 11.9 | 15.5 | 13.8 |  |  |  |  |  |  | 
COC(=O)N1CCN2Cc3c(c4cc(OC)c(OC)cc4c4cc(OC)ccc34)C[C@H]2C1 | 10.9 | 12.2 | 11.3 | 12.1 |  |  |  |  |  |  | 
COc1ccc2c3c(c4cc(OC)c(OC)cc4c2c1)C[C@H]1CCN(Cc2ccccc2)CN1C3 | > 20 | > 20 | > 20 | > 20 |  |  |  |  |  |  | 
COc1ccc2c3c(c4cc(OC)c(OC)cc4c2c1)C[C@H]1CN(CC(C)C)CN1C3 | 2 | 6.6 | 4.4 | 1.82 |  |  |  |  |  |  | 
COc1ccc2c3c(c4cc(OC)c(OC)cc4c2c1)C[C@H]1CCCCN1C3 [CRYPTOPLEURINE] | 0.00138 | 0.00159 | 0.00151 | 0.00109 |  |  |  |  |  |  | 
COc1ccc2c3c(c4cc(OC)c(OC)cc4c2c1)C[C@@H]1CN(CC2CC2)CCN1C3 | > 20 | > 20 | > 20 |  | 13.4 |  |  |  |  |  | 
CCCN1C[C@@H]2Cc3c(c4ccc(OC)cc4c4cc(OC)c(OC)cc34)CN2C1 | 3.94 | 7.38 | 6.64 | 2.71 |  |  |  |  |  |  | 
COc1ccc2c3c(c4cc(OC)c(OC)cc4c2c1)C[C@H]1CN(CCc2ccccc2)CN1C3 | 6.62 | 10.2 | 10 | 7.47 |  |  |  |  |  |  | 
COc1ccc2c3c(c4cc(OC)c(OC)cc4c2c1)C[C@H]1CN(c2ccccc2)CN1C3 | > 20 | > 20 | > 20 | > 20 |  |  |  |  |  |  | 
COc1ccc2c3c(c4cc(OC)c(OC)cc4c2c1)C[C@@H]1COCCN1C3 | 14 | 7.05 | 6.68 | 3.45 |  |  |  |  |  |  | 
COc1ccc2c3c(c4cc(OC)c(OC)cc4c2c1)C[C@H]1CCN(C2CC2)CN1C3 | 4.3 | 14.3 | 11.5 | 5.73 |  |  |  |  |  |  | 
COc1ccc2c3c(c4cc(OC)c(OC)cc4c2c1)C[C@H]1CCN(c2ccccc2)CN1C3 | > 20 | > 20 | > 20 | > 20 |  |  |  |  |  |  | 
COc1ccc2c3c(c4cc(OC)c(OC)cc4c2c1)C[C@H]1CN(N(C)C)CN1C3 | 1.67 | 2.26 | 2.31 | 2.01 |  |  |  |  |  |  | 
COc1ccc2c3c(c4cc(OC)c(OC)cc4c2c1)C[C@H]1CN(CC2CC2)CCN1C3 | 0.79 | 2.94 | 6.57 | 0.25 |  |  |  |  |  |  | 
COc1ccc2c3c(c4cc(OC)c(OC)cc4c2c1)C[C@@H]1CN(N(C)C)CN1C3 | 4.15 | 6.01 | 2.38 |  | 11 |  |  |  |  |  | 
COc1ccc2c3c(c4cc(OC)c(OC)cc4c2c1)C[C@H]1CN(C)CN1C3 | 0.66 | 2.03 | 1.72 | 1 |  |  |  |  |  |  | 
COc1ccc2c3c(c4cc(OC)c(OC)cc4c2c1)C[C@H]1CN(C2CC2)CN1C3 | 1.8 | 3.7 | 2.71 | 1.85 |  |  |  |  |  |  | 
COc1ccc2c3c(c4cc(OC)c(OC)cc4c2c1)C[C@H]1CCN(CCO)CN1C3 | 5.68 | 1.99 | 1.59 | 10.7 |  |  |  |  |  |  | 
COc1ccc2c3c(c4cc(OC)c(OC)cc4c2c1)C[C@H]1CCCCCN1C3 |  |  | 0.102 |  |  | inactive | inactive | inactive | inactive |  | 
COc1ccc2c3c(c4cc(OC)c(OC)cc4c2c1)C[C@H]1CNCCN1C3 | 1.73 | 2.08 | 1.79 | 1.62 |  |  |  |  |  |  | 
COc1ccc2c3c(c4cc(OC)c(OC)cc4c2c1)C[C@H]1CCCN1C3 [(-)-ANTOFINE] | 0.022 | 0.025 | 0.036 |  |  | Active | Active | Active | Active | Dose-dependent effect | tde
